The term Ki denotes the dissociation constant of the complex between target and ligand, obtained from inhibition or displacement.

Assay [1] in a line: Agonist-induced calcium mobilization using human polymorphonuclear leukocytes. Also on record: concentration or dose not given beside the values.
The target in assay [2] is Leukotriene B4 receptor 1 (Homo sapiens, UniProt Q15722). Briefly: Inhibition of [3H]- LTB4 binding on human whole cells. Put shortly: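 Intact DMSO-differentiated (1.3%, 3-4 days) human U-937 cells, or isolated human peripheral blood PMNs, 10⁶ cells, incubated in HBSS with 0.1% ovalbumin, 0.2 nM [³H]LTB₄ and compound (0.1 nM-10 μM, 5-8 concentrations in duplicate) for 20 min at 0 °C. Nonspecific binding measured with 1 μM unlabeled LTB₄. Filtration, scintillation counting. Ki from IC50 by Cheng-Prusoff; mean of ≥2 assays.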
Leukotriene B4 receptor 1, sequence (Q15722 whole entry): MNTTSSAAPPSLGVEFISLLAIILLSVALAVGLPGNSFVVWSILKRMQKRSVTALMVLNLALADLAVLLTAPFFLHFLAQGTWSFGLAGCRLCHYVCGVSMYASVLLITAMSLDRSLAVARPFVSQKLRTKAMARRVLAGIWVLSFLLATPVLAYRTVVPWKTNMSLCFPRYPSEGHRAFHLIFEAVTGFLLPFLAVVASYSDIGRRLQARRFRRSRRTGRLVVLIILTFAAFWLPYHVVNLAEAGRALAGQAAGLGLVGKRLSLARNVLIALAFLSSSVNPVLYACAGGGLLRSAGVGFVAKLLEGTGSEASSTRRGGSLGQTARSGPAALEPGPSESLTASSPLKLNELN

Consider `CCCCCCCCC(O)CCc1cccc(CC(O)c2cccc(C(=O)[O-])c2)n1.[Li+]` (centres undefined), for which the Agonist activity % in assay [1] is 84%. Besides, the inhibitory constant (Ki) in assay [2] was determined as 60 nM.

Consider `CCCCCCCCC(O)/C=C/c1cccc(CC(O)c2cccc(C(=O)[O-])c2)n1.[Li+]` (centres undefined), for which the Agonist activity % in assay [1] is recorded as 86%.

With `CCCCOc1cccc(C(O)/C=C/c2cccc(CC(O)c3cccc(C(=O)[O-])c3)n2)c1.[Li+]` (centres undefined), the Agonist activity % in assay [1] is given as 56%. Moreover, in assay [2], affinity was put at a Ki of 3 nM.

With `CCCCCCCCC(O)c1ccc2ccc(CC(O)CCCC(=O)O)nc2c1` (centres undefined), the Agonist activity % in assay [1] is recorded as 63%. This compound also came in with an inhibitory constant (Ki) in assay [2] of 900 nM.

For `CCCCCCCCC(O)c1ccc2ccc(CSc3cccc(C(=O)[O-])c3)cc2c1.[Li+]` (centres undefined), in assay [1], the Agonist activity % is given as 23%. In assay [2], this compound had an inhibitory constant (Ki) of 9000 nM.

As for `CCCCCCCCC(O)c1ccc2ccc(C[S+]([O-])c3cccc(C(=O)O)c3)nc2c1` (centres undefined), in assay [1], the Agonist activity % came out at 98%. Further, in assay [2], affinity was put at a Ki of 140 nM.

Take `CCCCCCCCC(O)c1ccc2ccc(CCc3cccc(C(=O)[O-])c3)nc2c1.[Li+]` (centres undefined): the Agonist activity % in assay [1] is 66%. In assay [2], this compound yielded an inhibitory constant (Ki) of 100 nM.

With `CCCCCCCCC(O)c1ccc2ccc(CSc3cccc(C(=O)O)c3)nc2c1` (centres undefined), the Agonist activity % in assay [1] is 85%. Besides, the inhibitory constant (Ki) in assay [2] was 600 nM.

`CCCCOc1cccc(C(O)CCc2cccc(CC(O)c3cccc(C(=O)[O-])c3)n2)c1.[Li+]` (centres undefined): the Agonist activity % in assay [1] is on record as 4%. Also, the Ki in assay [2] came to 1000 nM.

Regarding `CCCCCCCCC(O)c1ccc2ccc(C[S+]([O-])c3cccc(C(=O)[O-])c3)cc2c1.[Li+]` (centres undefined), in assay [1], the Agonist activity % is 56%. Further, in assay [2], the Ki came to 500 nM.

Regarding `CCCCC/C=C\C[C@H](O)/C=C/c1cccc(C[C@H](O)CCCCO)n1`, in assay [1], the Agonist activity % was 100%. Moreover, affinity in assay [2] was put at a Ki of 700 nM.

As to `CCCCCCCC[C@@H](O)c1ccc2ccc(CCc3cccc(C(=O)[O-])c3)nc2c1.[Li+]`, the Agonist activity % in assay [1] stood at 56%. The same compound had a Ki in assay [2] of 50 nM.

Turning to `CCCCCCCCC(O)c1ccc2ccc(CC(O)c3cccc(C(=O)[O-])c3)nc2c1.[Li+]` (centres undefined), the Agonist activity % in assay [1] is reported as 74%. Further, the Ki in assay [2] is 10 nM.

As for `CCCCCCCCC(O)c1ccc2ccc(CCCCCC(=O)O)nc2c1` (centres undefined), the Agonist activity % in assay [1] was determined as 58%. Also, in assay [2], the Ki came out at 2800 nM.

For `CCCCCCCCC(O)c1ccc2ccc(/C=C/CCCC(=O)O)nc2c1` (centres undefined), the Agonist activity % in assay [1] is 45%. In assay [2], this compound displayed an inhibitory constant (Ki) of 1400 nM.

The record behind these values is ChEMBL document CHEMBL1126874, “Synthesis of structural analogs of leukotriene B4 and their receptor binding activity” (J Med Chem, 1993).
